Laboratory results: ChEMBL document CHEMBL4480442, “Phloroglucinols with Immunosuppressive Activities from the Fruits of Eucalyptus globulus” (J Nat Prod, 2019)
Blank lines part the entries; values can stand above or below the compound they belong to. Activity calls are given as the source filed them. The rule behind the calls is not given here.

Columns and labels:
[1] = Immunosuppressive activity in BALB/c mouse lymph node cells assessed as inhibition of concanavalin A stimulated T-cell proliferation measured after 48 hrs by CCK8 assay; assay type: functional
[2] = Cytotoxicity against BALB/c mouse lymph node cells assessed as reduction in cell viability measured after 48 hrs by CCK8 assay; assay type: cell-based
[3] = […], ratio of CC50 for BALB/c mouse lymph node cells to IC50 for immunosuppressive activity in BALB/c mouse lymph node cells assessed as inhibition of concanavalin A stimulated T-cell proliferation
[4] = Immunosuppressive activity in concanavalin A stimulated BALB/c mouse lymph node cells assessed as induction of apoptosis by measuring necrotic cells at 20 uM measured after 48 hrs by Annexin-V/propidium iodide staining based flow cytometry (reference value: 0%); assay type: functional
Mus musculus [5] = species on record: Mus musculus; test: Immunosuppressive activity in BALB/c mouse lymph node cells assessed as inhibition of concanavalin A stimulated T-cell proliferation by measuring increase in LDH release at 1 to 20 uM; assay type: functional
[6] = Immunosuppressive activity in concanavalin A stimulated BALB/c mouse lymph node cells assessed as induction of apoptosis by measuring late apoptotic cells at 20 uM measured after 48 hrs by Annexin-V/propidium iodide staining based flow cytometry (reference value: 0.2%); assay type: functional
[7] = Immunosuppressive activity in concanavalin A stimulated BALB/c mouse lymph node cells assessed as induction of apoptosis by measuring late apoptotic cells at 1 uM measured after 48 hrs by Annexin-V/propidium iodide staining based flow cytometry (reference value: 0.2%); assay type: functional
[8] = target: RAC-alpha serine/threonine-protein kinase (Mus musculus) (UniProt P31750); test: Inhibition of AKT phosphorylation in concanavalin A stimulated BALB/c mouse lymph node cells assessed as IL4 level at 20 uM measured after 48 hrs by ELISA (reference value: 142.4 +/- 12.4 pg/ml)
In short: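 ELISA for IL-4 or IFN-γ in culture medium: BALB/c […] cells, 2 × 10^6 cells/well, stimulated with ConA (5 μg/mL) with compound at 1, 10, 20 μM for 48 h; absorbance at 450 nm; means ± SEM of three independent experiments.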

[9] = target: RAC-alpha serine/threonine-protein kinase (Mus musculus) (UniProt P31750); test: Inhibition of AKT phosphorylation in concanavalin A stimulated BALB/c mouse lymph node cells at 20 uM measured after 48 hrs by Western blotting analysis
[10] = Immunosuppressive activity in concanavalin A stimulated BALB/c mouse lymph node cells assessed as induction of apoptosis by measuring early apoptotic cells at 1 uM measured after 48 hrs by Annexin-V/propidium iodide staining based flow cytometry (reference value: 0.1%); assay type: functional
Mus musculus [11] = species on record: Mus musculus; test: Immunosuppressive activity in BALB/c mouse lymph node cells assessed as inhibition of concanavalin A stimulated T-cell proliferation at 1 to 20 uM measured after 48 hrs by CCK8 assay; assay type: functional
[12] = Immunosuppressive activity in concanavalin A stimulated BALB/c mouse lymph node cells assessed as induction of apoptosis by measuring viable cells at 20 uM measured after 48 hrs by Annexin-V/propidium iodide staining based flow cytometry (reference value: 99.7%); assay type: functional
[13] = target: RAC-alpha serine/threonine-protein kinase (Mus musculus) (UniProt P31750); test: Inhibition of AKT phosphorylation in concanavalin A stimulated BALB/c mouse lymph node cells assessed as IL4 level at 10 uM measured after 48 hrs by ELISA (reference value: 142.4 +/- 12.4 pg/ml)
[14] = Immunosuppressive activity in concanavalin A stimulated BALB/c mouse lymph node cells assessed as induction of apoptosis by measuring early apoptotic cells at 20 uM measured after 48 hrs by Annexin-V/propidium iodide staining based flow cytometry (reference value: 0.1%); assay type: functional
Mus musculus [15] = species on record: Mus musculus; test: Immunosuppressive activity in concanavalin A stimulated BALB/c mouse lymph node cells assessed as caspase-3 activation at 1 to 20 uM measured after 48 hrs; assay type: functional
Mus musculus [16] = species on record: Mus musculus; test: Immunosuppressive activity in concanavalin A stimulated BALB/c mouse lymph node cells assessed as increase in cytochrome c levels in cytoplasm at 1 to 20 uM measured after 48 hrs by Western blotting analysis; assay type: functional
In short: (§1)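 Mouse […] cells, 2 × 10^6 cells/well, ConA (5 μg/mL) with compound at 1, 10, 20 μM for 48 h; cells washed with PBS, protein extracted and Western blotted; band densities quantified as Bax/Bcl-2 ratio and cytoplasmic/mitochondrial cytochrome c ratio; three independent experiments, means ± SEM.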

[17] = target: RAC-alpha serine/threonine-protein kinase (Mus musculus) (UniProt P31750); test: Inhibition of AKT phosphorylation in concanavalin A stimulated BALB/c mouse lymph node cells assessed as IFNgamma level at 20 uM measured after 48 hrs by ELISA (reference value: 575.9 +/- 8.2 pg/ml)
[18] = Immunosuppressive activity in concanavalin A stimulated BALB/c mouse lymph node cells assessed as induction of apoptosis by measuring late apoptotic cells at 10 uM measured after 48 hrs by Annexin-V/propidium iodide staining based flow cytometry (reference value: 0.2%); assay type: functional
[19] = Immunosuppressive activity in concanavalin A stimulated BALB/c mouse lymph node cells assessed as induction of apoptosis by measuring viable cells at 1 uM measured after 48 hrs by Annexin-V/propidium iodide staining based flow cytometry (reference value: 99.7%); assay type: functional
[20] = Immunosuppressive activity in concanavalin A stimulated BALB/c mouse lymph node cells assessed as induction of apoptosis by measuring early apoptotic cells at 10 uM measured after 48 hrs by Annexin-V/propidium iodide staining based flow cytometry (reference value: 0.1%); assay type: functional
Mus musculus [21] = species on record: Mus musculus; test: Immunosuppressive activity in concanavalin A stimulated BALB/c mouse lymph node cells assessed as caspase-9 activation at 1 to 20 uM measured after 48 hrs; assay type: functional
[22] = Immunosuppressive activity in concanavalin A stimulated BALB/c mouse lymph node cells assessed as induction of apoptosis by measuring necrotic cells at 10 uM measured after 48 hrs by Annexin-V/propidium iodide staining based flow cytometry (reference value: 0%); assay type: functional
[23] = Immunosuppressive activity in concanavalin A stimulated BALB/c mouse lymph node cells assessed as induction of apoptosis by measuring necrotic cells at 1 uM measured after 48 hrs by Annexin-V/propidium iodide staining based flow cytometry (reference value: 0%); assay type: functional
[24] = target: RAC-alpha serine/threonine-protein kinase (Mus musculus) (UniProt P31750); test: Inhibition of AKT phosphorylation in concanavalin A stimulated BALB/c mouse lymph node cells assessed as IL4 level at 1 uM measured after 48 hrs by ELISA (reference value: 142.4 +/- 12.4 pg/ml)
[25] = target: RAC-alpha serine/threonine-protein kinase (Mus musculus) (UniProt P31750); test: Inhibition of AKT phosphorylation in concanavalin A stimulated BALB/c mouse lymph node cells assessed as IFNgamma level at 1 uM measured after 48 hrs by ELISA (reference value: 575.9 +/- 8.2 pg/ml)
Mus musculus [26] = species on record: Mus musculus; test: Immunosuppressive activity in concanavalin A stimulated BALB/c mouse lymph node cells assessed as increase in ratio of Bax/Bcl2 level at 1 to 20 uM measured after 48 hrs by Western blotting analysis; assay type: functional; in short: as §1
[27] = Immunosuppressive activity in concanavalin A stimulated BALB/c mouse lymph node cells assessed as induction of apoptosis by measuring viable cells at 10 uM measured after 48 hrs by Annexin-V/propidium iodide staining based flow cytometry (reference value: 99.7%); assay type: functional

RAC-alpha serine/threonine-protein kinase (Mus musculus), sequence (P31750 whole entry): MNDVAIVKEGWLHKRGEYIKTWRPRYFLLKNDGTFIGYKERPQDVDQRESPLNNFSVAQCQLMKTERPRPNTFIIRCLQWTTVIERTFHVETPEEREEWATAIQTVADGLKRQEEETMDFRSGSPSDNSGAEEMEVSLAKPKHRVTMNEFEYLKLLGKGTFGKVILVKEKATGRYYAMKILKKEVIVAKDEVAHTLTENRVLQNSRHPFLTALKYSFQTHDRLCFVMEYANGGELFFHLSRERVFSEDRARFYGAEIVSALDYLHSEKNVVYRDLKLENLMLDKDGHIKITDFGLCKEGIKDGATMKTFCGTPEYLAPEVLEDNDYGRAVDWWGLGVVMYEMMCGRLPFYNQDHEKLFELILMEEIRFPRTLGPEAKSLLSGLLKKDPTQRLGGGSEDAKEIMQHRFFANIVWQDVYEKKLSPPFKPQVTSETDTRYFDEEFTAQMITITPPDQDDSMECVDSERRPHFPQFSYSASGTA

Structure (SMILES): CCC(C)C(=O)c1c(O)c(C)c(OC)c(C)c1O (stereo not drawn)
IC50 [1]: 70.2 µM
CC50 at 48 h [2]: 623 µM
Ratio CC50/IC50 [3]: 8.9

Structure (SMILES): C/C1=C/[C@H]2[C@@H](CC[C@]3(C)Oc4c(C=O)c(O)c(C=O)c(O)c4[C@@H](CC(C)C)C3CC1)C2(C)C (stereo partly drawn)
IC50 [1]: 129 µM
CC50 at 48 h [2]: 600 µM
Ratio CC50/IC50 [3]: 4.6

Structure (SMILES): CC(C)C[C@H]1c2c(O)c(C=O)c(O)c(C=O)c2O[C@]23CC[C@@]1(C)C2[C@H]1[C@@H](CC[C@@H]3C)C1(C)C (stereo partly drawn)
IC50 [1]: 69.3 µM
CC50 at 48 h [2]: 588 µM
Ratio CC50/IC50 [3]: 8.5

Structure (SMILES): CC(C)C[C@@H](c1c(O)c(C=O)c(O)c(C=O)c1O)[C@@]1(C)CC[C@@H]2[C@@H]1[C@H]1[C@@H](CC[C@@]2(C)O)C1(C)C [MACROCARPAL A]
IC50 [1]: 20.4 µM
CC50 at 48 h [2]: 597 µM
Ratio CC50/IC50 [3]: 29.2

Structure (SMILES): CC(C)C[C@@H](c1c(O)c(C=O)c(O)c(C=O)c1O)[C@@]1(C)C=C2C(C)CC[C@H](C(C)(C)O)C2CC1 (stereo partly drawn)
IC50 [1]: 41.2 µM
CC50 at 48 h [2]: 596 µM
Ratio CC50/IC50 [3]: 14.5

Structure (SMILES): CC(C)CC(=O)c1c(O)c(C=O)c(O)c(C[C@H]2CC[C@H](C)C3=C[C@@H](C(C)(C)O)CC[C@@]32C)c1O
IC50 [1]: 19.1 µM
CC50 at 48 h [2]: 578 µM
Ratio CC50/IC50 [3]: 30.2

Structure (SMILES): CC(C)CC(=O)c1c(O)c(C=O)c(O)c(C[C@@]2(C)CCC3C2[C@H]2[C@@H](CC[C@@]3(C)O)C2(C)C)c1O (stereo partly drawn)
IC50 [1]: 18.2 µM
CC50 at 48 h [2]: 554 µM
Ratio CC50/IC50 [3]: 30.5

Structure (SMILES): COc1c(C)c(O)c(C)c(O)c1C(=O)CC(C)C
IC50 [1]: 133 µM
CC50 at 48 h [2]: 670 µM
Ratio CC50/IC50 [3]: 5

Structure (SMILES): CC(C)C[C@H](c1c(O)c(C=O)c(O)c(C=O)c1O)[C@@]1(C)CC[C@@H]2[C@@H]1[C@H]1[C@@H](CC[C@@]2(C)O)C1(C)C [MACROCARPAL B]
IC50 [1]: 31.2 µM
CC50 at 48 h [2]: 570 µM
Ratio CC50/IC50 [3]: 18.4

Activity [8]: 68.9 pg/mL
inhibition [9]: Active
Activity [13]: 99.7 pg/mL
Activity [17]: 52.5 pg/mL
Activity [24]: 118 pg/mL
Activity [25]: 347 pg/mL
Structure (SMILES): CC(C)C[C@H]1c2c(O)c(C=O)c(O)c(C=O)c2O[C@]2(C)C=C[C@@](O)(C(C)C)CC12 (stereo partly drawn)
Activity [4]: 1%
Activity (Mus musculus [5]): Active
IC50 [1]: 11.8 µM
Activity [6]: 31.7%
Activity [7]: 18.3%
Activity [10]: 25.1%
Activity (Mus musculus [11]): Active
Activity [12]: 4.2%
Activity [14]: 63.1%
Activity (Mus musculus [15]): Active
Activity (Mus musculus [16]): Active
Activity [18]: 19.3%
Activity [19]: 47.5%
Activity [20]: 42.7%
Activity (Mus musculus [21]): Active
Activity [22]: 5.7%
Activity [23]: 9.1%
CC50 at 48 h [2]: 664 µM
Activity (Mus musculus [26]): Active
Ratio CC50/IC50 [3]: 56.3
Activity [27]: 32.3%

Structure (SMILES): CC(C)CC(=O)c1c(O)c(C=O)c(O)c(C[C@H]2CC[C@@](C)(O)C3[C@H]4[C@@H](CC[C@@]32C)C4(C)C)c1O (stereo partly drawn)
IC50 [1]: 35.3 µM
CC50 at 48 h [2]: 598 µM
Ratio CC50/IC50 [3]: 16.9

Structure (SMILES): C=C1CC[C@@H]2[C@H](C3C1CC[C@]3(C)C(CC(C)C)c1c(O)c(C=O)c(O)c(C=O)c1O)C2(C)C (stereo partly drawn)
IC50 [1]: 69.6 µM
CC50 at 48 h [2]: 541 µM
Ratio CC50/IC50 [3]: 8.3

Structure (SMILES): CC(C)C[C@H](c1c(O)c(C=O)c(O)c(C=O)c1O)C1CC[C@@H](C)C2=C[C@@H](C(C)(C)O)CC[C@@]21C (stereo partly drawn)
IC50 [1]: 52.3 µM
CC50 at 48 h [2]: 544 µM
Ratio CC50/IC50 [3]: 10.4

Structure (SMILES): CO[C@]1(C)CC[C@@H]2[C@H]([C@H]3[C@H]1CC[C@]3(C)[C@H](CC(C)C)c1c(O)c(C=O)c(O)c(C=O)c1O)C2(C)C
IC50 [1]: 35.8 µM
CC50 at 48 h [2]: 562 µM
Ratio CC50/IC50 [3]: 15.7

Structure (SMILES): CO[C@]1(C)CC[C@@H]2[C@H]([C@H]3[C@H]1CC[C@]3(C)[C@@H](CC(C)C)c1c(O)c(C=O)c(O)c(C=O)c1O)C2(C)C
IC50 [1]: 68.4 µM
CC50 at 48 h [2]: 578 µM
Ratio CC50/IC50 [3]: 8.5

Structure (SMILES): CC(C)C[C@@H](c1c(O)c(C=O)c(O)c(C=O)c1O)C1CC[C@@H](C)C2=C[C@@H](C(C)(C)O)CC[C@@]21C (stereo partly drawn)
IC50 [1]: 42.4 µM
CC50 at 48 h [2]: 602 µM
Ratio CC50/IC50 [3]: 14.2

Structure (SMILES): CC(C)C[C@H](c1c(O)c(C=O)c(O)c(C=O)c1O)[C@@]1(C)CC[C@@H]2[C@@H]1[C@H]1[C@@H](CC[C@]2(C)O)C1(C)C
IC50 [1]: 26.3 µM
CC50 at 48 h [2]: 597 µM
Ratio CC50/IC50 [3]: 22.7

Structure (SMILES): CC(C)C[C@@H]1c2c(O)c(C=O)c(O)c(C=O)c2O[C@]2(C)C=C[C@@](O)(C(C)C)CC12 (stereo partly drawn)
IC50 [1]: 10.2 µM
CC50 at 48 h [2]: 656 µM
Ratio CC50/IC50 [3]: 64.2
